From PubChem BioAssay AID686919 (Broad Institute, 2013)
Active and inactive are the calls of the source.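 How the source made its calls: active means remaining cruzain activity at or below half of the DMSO control at 10 µM, implied only; inactive means remaining activity above half of control.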

Test system: cruzain (cruzipain) [Trypanosoma cruzi]
Assay: T. cruzi cruzain enzyme activity inhibition – biochemical, dry powder, percent inhibition, mechanism study for T. cruzi phenotypic hit project, dose response (AID 686919)
Conditions: recombinant cruzain, Z-Phe-Arg-AMC fluorescence rate; at 10 µM (top of the series)
In short: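 test system = recombinant cruzain | buffer or medium = 100 mM NaOAc pH 5.5, 5 mM DTT, 0.01% Triton X-100 | reagent = fluorogenic substrate Z-Phe-Arg-AMC at 10 µM final | schedule = 5 min room-temperature enzyme–compound preincubation, followed by 3 min rate reading | measured by = AMC fluorescence rate, 355/460 nm | evaluation = release rate versus DMSO control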

Structure (SMILES)	remaining cruzain activity (% of DMSO control)
CN(C)C(=O)c1cccc(-c2ccc([C@H]3[C@H](CO)N4CCCCN(C(=O)CC5CC5)C[C@@H]34)cc2)c1	83.3% (inactive)
CN(C)C(=O)c1cccc(-c2ccc([C@H]3[C@H](CO)N4CCCCN(C(=O)C5CCCCC5)C[C@@H]34)cc2)c1	72.3% (inactive)
O=C(C1CCC1)N1CCCCN2[C@@H](CO)[C@H](c3ccc(Br)cc3)[C@@H]2C1	133% (inactive)

The next lines start with the values.

remaining cruzain activity (% of DMSO control)	Structure (SMILES)
104% (inactive)	CN(C)C(=O)c1cccc(-c2ccc([C@H]3[C@H](CO)N4CCCCN(C(=O)C5CC5)C[C@@H]34)cc2)c1
106% (inactive)	CN(C)C(=O)c1cccc(-c2ccc([C@H]3[C@H](CO)N4CCCCN(C(=O)C5CCC5)C[C@@H]34)cc2)c1
